pIC50: −log10 of the molar value. Calls of active or inactive are those of the source. The rule behind the calls is not given here.
Tests used:
[1] = Antiproliferative activity against human TC71 cells assessed as reduction in cell viability after 72 hrs by CellTiter-Glo assay; type: functional, cell-based; details: TC-71, 72 h
How it was run: (§1)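 Cells seeded in 96-well plates, left overnight at 37°C, then exposed to a range of test concentrations for 72 h. Viability read by CellTiter-Glo luminescence; IC50 from four-parameter curve fit. Lines kept at 37°C, 5% CO2, in recommended growth medium.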

KARPAS-299 = assay: Antiproliferative activity against human KARPAS-299 cells assessed as reduction in cell viability after 72 hrs by CellTiter-Glo assay; type: functional, cell-based; details: KARPAS-299, 72 h; how it was run: as §1
A549 = assay: Antiproliferative activity against human A549 cells assessed as reduction in cell viability after 72 hrs by CellTiter-Glo assay; type: functional, cell-based; details: A549, 72 h; how it was run: as §1
HN5 = assay: Antiproliferative activity against human HN5 cells assessed as reduction in cell viability after 72 hrs by CellTiter-Glo assay; type: functional, cell-based; details: HN5, 72 h; how it was run: as §1
[2] = Antiproliferative activity against IGF1-stimulated mouse NIH-3T3/LISN cells over expressing human IGF1R assessed as reduction in cell viability preincubated for 2 hr followed by IGF1R stimulation and measured after 72 hrs by CellTiter-Glo assay; type: functional, cell-based
How it was run: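 NIH-3T3 overexpressing human IGF-IR, kept in DMEM/10% FBS with 500 µg/mL G418. Seeded on collagen-coated 96-well plates and allowed to adhere 24 h. Switched to serum-free medium, compound or DMSO added for 2 h, then IGF-I 30 ng/mL. Incubated 72 h at 37°C. Read by CellTiter-Glo; IC50 by four-parameter fit.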

COLO 205 = assay: Induction of cell cycle arrest in human COLO 205 cells assessed as decrease in cells accumulation at S phase at 0.03 to 10 uM incubated for 24 to 48 hrs by propidium iodide staining based flow cytometric analysis; type: functional; details: dose 0.03-10 µM, time lower 24.0 hrs, time upper […]
How it was run: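 COLO 205, MCF-7 or NCI-H929 cells seeded in 96-well plates overnight at 37°C, then exposed to DMSO or increasing compound concentrations for 24 or 48 h. Fixed and stained with propidium iodide (Vindelov method), then analysed by flow cytometry for sub-G1, G1, S and G2-M fractions. Experiment repeated twice.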

[3] = (§2) In vivo inhibition of IGF1R in mouse NIH-3T3/LISN cells implanted in IGF1-stimulated nu/nu CD-1 mouse assessed as reduction in IGF1R phosphorylation at 30 mg/kg, po pretreated for 4 hrs followed by IGF1 stimulation and measured after 10 min by […] relative to control; type: functional; details: 4.167 h, time 250 min
How it was run: (§3)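 Female nu/nu CD-1 mice, three per group, bearing ~500 mm3 tumors, given one oral dose of compound or vehicle. At 4 h, 10 µg hIGF-I i.v. via tail vein; saline controls. Tumor and blood taken 10 min later. Tumor lysates in RIPA captured on anti-IGF-IR plates and probed with europium anti-phosphotyrosine. Phospho/total IGF-IR expressed as % of ligand-stimulated control. Blood levels by LC-MS/MS.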

[4] = as §2, with “xenografted” for “implanted”, “3.5 umol/L blood compound concentration” for “30 mg/kg, po”; type: functional; details: dose 3.5 µmol/L; time 250 min; 4.167 h; at 3.5 µM; how it was run: as §3
[5] = target: Epidermal growth factor receptor (Homo sapiens, UniProt P00533); assay: Inhibition of EGFR (unknown origin)
[6] = target: Inhibitor of nuclear factor kappa-B kinase subunit beta (Homo sapiens, UniProt O14920); assay: Inhibition of IKK2 (unknown origin)
Sequence of Inhibitor of nuclear factor kappa-B kinase subunit beta (O14920 whole entry): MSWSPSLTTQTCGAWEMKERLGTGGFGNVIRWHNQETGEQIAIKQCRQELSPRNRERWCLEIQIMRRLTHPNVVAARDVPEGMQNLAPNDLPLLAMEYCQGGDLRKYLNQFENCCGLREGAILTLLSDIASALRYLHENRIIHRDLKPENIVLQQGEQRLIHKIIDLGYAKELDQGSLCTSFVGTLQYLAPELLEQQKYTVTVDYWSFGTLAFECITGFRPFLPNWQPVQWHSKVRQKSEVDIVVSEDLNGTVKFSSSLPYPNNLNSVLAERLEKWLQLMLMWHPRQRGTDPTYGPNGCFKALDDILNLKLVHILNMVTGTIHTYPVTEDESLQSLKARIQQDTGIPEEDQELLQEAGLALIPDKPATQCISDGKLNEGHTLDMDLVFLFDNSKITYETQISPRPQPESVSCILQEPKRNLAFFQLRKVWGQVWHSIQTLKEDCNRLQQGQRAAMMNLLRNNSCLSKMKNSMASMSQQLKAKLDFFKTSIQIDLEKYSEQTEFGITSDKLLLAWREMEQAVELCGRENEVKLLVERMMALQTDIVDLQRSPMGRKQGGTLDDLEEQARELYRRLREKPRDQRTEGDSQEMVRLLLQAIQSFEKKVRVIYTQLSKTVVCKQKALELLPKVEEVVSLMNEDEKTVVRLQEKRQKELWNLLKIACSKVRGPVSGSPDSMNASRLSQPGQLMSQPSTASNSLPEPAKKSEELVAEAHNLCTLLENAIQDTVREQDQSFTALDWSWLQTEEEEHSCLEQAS

[7] = target: Mitogen-activated protein kinase 10 (Homo sapiens, UniProt P53779); assay: Inhibition of JNK3 (unknown origin)
[8] = target: Phosphatidylinositol 4,5-bisphosphate 3-kinase catalytic subunit alpha isoform (Homo sapiens, UniProt P42336); assay: Inhibition of PI3Kalpha (unknown origin)
Sequence of Phosphatidylinositol 4,5-bisphosphate 3-kinase catalytic subunit alpha isoform (P42336 whole entry, canonical isoform): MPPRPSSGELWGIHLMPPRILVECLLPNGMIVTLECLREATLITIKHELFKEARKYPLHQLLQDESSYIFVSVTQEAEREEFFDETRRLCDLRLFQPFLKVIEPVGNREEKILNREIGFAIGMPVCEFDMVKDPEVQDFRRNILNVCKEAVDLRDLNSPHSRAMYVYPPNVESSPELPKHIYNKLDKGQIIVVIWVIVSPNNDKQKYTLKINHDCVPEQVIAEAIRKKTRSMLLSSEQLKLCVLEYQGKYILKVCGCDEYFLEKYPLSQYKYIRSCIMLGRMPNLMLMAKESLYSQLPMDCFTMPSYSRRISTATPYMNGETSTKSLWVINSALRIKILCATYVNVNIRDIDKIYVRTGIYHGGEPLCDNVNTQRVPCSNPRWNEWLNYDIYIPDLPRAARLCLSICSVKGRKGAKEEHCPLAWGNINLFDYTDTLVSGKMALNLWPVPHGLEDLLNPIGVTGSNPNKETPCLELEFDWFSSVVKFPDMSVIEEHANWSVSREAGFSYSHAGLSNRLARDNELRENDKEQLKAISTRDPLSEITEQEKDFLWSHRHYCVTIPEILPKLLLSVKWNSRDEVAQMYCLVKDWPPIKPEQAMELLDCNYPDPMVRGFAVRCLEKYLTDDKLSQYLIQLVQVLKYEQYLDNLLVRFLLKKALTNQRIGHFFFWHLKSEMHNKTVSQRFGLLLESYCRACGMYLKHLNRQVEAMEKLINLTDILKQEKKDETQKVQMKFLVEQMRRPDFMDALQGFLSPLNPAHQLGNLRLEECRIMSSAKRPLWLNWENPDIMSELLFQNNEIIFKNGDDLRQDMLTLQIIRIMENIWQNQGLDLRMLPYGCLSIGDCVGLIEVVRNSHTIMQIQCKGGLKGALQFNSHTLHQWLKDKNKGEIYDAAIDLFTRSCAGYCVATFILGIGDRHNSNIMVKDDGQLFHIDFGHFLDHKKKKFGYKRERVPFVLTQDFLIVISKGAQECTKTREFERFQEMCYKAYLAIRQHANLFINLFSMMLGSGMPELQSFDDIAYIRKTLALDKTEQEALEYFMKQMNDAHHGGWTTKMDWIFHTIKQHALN

[9] = target: Ribosomal protein S6 kinase alpha-1 (Homo sapiens, UniProt Q15418); assay: Inhibition of RSK1 (unknown origin)
Sequence of Ribosomal protein S6 kinase alpha-1 (Q15418 whole entry): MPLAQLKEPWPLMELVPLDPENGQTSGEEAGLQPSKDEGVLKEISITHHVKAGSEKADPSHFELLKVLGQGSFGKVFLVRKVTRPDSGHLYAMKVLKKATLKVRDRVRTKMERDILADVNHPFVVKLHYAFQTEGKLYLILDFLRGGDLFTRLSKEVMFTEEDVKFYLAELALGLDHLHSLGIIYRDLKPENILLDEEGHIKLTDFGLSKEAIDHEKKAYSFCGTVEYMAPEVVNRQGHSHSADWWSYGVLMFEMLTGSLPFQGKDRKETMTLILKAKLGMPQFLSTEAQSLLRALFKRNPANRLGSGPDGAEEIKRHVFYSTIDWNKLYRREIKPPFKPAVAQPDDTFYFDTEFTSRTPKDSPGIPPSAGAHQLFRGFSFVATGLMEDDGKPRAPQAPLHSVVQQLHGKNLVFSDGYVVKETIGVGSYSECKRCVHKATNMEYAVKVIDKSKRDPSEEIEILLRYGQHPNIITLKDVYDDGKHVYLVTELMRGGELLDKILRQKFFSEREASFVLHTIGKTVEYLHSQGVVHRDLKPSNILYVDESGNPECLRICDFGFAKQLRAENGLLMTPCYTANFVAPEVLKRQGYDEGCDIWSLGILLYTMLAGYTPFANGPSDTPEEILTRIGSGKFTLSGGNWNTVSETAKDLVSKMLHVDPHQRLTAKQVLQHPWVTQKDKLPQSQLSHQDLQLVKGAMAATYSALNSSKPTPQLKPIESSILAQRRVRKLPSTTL

[10] = target: Proto-oncogene tyrosine-protein kinase Src (Homo sapiens, UniProt P12931); assay: Inhibition of SRC1 (unknown origin)
Sequence of Proto-oncogene tyrosine-protein kinase Src (P12931 2-536 limits assumed): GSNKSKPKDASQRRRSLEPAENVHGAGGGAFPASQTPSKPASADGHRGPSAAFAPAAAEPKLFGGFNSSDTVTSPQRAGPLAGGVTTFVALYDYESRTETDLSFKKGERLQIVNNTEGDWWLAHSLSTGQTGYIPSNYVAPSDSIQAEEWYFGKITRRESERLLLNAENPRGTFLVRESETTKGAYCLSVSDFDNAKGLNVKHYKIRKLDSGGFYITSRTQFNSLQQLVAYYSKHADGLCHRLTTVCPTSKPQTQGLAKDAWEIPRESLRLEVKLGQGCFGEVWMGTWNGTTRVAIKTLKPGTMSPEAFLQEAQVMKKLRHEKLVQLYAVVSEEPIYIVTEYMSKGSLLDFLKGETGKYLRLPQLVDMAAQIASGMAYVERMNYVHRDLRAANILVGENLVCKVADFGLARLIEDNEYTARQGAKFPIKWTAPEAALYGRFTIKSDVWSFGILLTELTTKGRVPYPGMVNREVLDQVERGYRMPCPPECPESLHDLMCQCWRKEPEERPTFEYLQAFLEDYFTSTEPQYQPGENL

[11] = target: Serine/threonine-protein kinase PLK1 (Homo sapiens) (UniProt P53350); assay: Inhibition of N-terminal 6His-tagged recombinant human Plk1 expressed in baculovirus infected Sf21 cells at 0.3 uM by filter binding assay relative to control
How it was run: (§4)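 Outsourced single-concentration screen in a commercial panel of 233 protein kinases, run as radiometric filter-binding activity assays. Test agent was tested at 0.3 or 3 µmol/L, as given in each line, from a 10 mmol/L DMSO stock. Activity is expressed as percent inhibition relative to control.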

[12] = target: Homeodomain-interacting protein kinase 2 (Homo sapiens) (UniProt Q9H2X6); assay: Inhibition of N-terminal His6-tagged recombinant human HIPK2 (165 to 564 residues) expressed in baculovirus infected Sf21 cells at 3 uM by filter binding assay relative to control
Sequence of Homeodomain-interacting protein kinase 2 (Homo sapiens) (Q9H2X6 whole entry, looked up, the tested form may be a part): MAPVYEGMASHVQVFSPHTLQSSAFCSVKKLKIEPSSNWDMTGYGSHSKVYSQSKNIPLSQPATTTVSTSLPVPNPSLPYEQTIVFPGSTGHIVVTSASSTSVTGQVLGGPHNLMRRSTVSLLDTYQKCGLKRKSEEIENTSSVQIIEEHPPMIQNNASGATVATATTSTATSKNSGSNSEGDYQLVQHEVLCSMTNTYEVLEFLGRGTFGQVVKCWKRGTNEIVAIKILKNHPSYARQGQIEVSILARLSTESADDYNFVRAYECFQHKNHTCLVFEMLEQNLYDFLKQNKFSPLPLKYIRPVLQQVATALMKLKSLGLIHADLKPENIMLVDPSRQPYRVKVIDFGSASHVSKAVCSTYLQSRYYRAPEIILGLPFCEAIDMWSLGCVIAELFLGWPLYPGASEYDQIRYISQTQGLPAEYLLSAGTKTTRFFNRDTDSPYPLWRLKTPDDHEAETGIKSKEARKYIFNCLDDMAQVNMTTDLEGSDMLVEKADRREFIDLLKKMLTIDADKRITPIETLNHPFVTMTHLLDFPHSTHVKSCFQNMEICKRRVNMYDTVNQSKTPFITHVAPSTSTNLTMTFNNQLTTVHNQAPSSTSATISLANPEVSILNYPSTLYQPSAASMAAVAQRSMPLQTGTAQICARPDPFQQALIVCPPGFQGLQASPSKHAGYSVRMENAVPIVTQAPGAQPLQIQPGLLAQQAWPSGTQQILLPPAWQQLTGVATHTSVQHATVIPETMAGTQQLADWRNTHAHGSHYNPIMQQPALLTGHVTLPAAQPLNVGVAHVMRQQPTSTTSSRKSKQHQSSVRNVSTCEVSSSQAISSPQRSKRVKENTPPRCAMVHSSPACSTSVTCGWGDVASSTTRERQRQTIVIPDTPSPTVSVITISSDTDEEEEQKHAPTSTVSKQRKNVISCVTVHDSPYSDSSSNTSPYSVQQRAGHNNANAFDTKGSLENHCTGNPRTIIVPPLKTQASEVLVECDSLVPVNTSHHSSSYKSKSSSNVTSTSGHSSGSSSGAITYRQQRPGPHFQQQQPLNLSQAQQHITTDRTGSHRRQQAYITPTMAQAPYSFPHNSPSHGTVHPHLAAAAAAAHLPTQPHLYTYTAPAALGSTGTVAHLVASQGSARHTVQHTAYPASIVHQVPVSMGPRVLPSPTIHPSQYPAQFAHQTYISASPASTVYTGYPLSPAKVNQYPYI

[13] = target: Tyrosine-protein kinase Lyn (Homo sapiens) (UniProt P07948); assay: Inhibition of N-terminal His6-tagged recombinant full-length human Lyn expressed in Sf21 cells at 3 uM by filter binding assay relative to control; how it was run: as §4
[14] = target: Protein kinase C alpha type (Homo sapiens) (UniProt P17252); assay: Inhibition of N-terminal His6 tagged recombinant full-length human PKCalpha expressed in baculovirus infected Sf21 cells at 3 uM by filter binding assay relative to control; how it was run: as §4
[15] = target: Serine/threonine-protein kinase Sgk2 (Homo sapiens) (UniProt Q9HBY8); assay: Inhibition of human SGK2 at 3 uM by filter binding assay relative to control
[16] = target: Tyrosine-protein kinase BTK (Homo sapiens, UniProt Q06187); assay: Inhibition of N-terminal His6-tagged recombinant full-length human BTK expressed in baculovirus infected Sf21 cells by filter binding assay
[17] = target: Tyrosine-protein kinase Fes/Fps (Homo sapiens, UniProt P07332); assay: Inhibition of N-terminal His6-tagged recombinant full length human Fes expressed in baculovirus infected Sf21 cells by filter binding assay
[18] = target: Vascular endothelial growth factor receptor 3 (Homo sapiens, UniProt P35916); assay: Inhibition of N-terminal GST-tagged recombinant human Flt4 (800 to end residues) expressed in baculovirus infected Sf21 cells by filter binding assay
[19] = target: Ribosomal protein S6 kinase alpha-4 (Homo sapiens, UniProt O75676); assay: Inhibition of N-terminal His6-tagged recombinant human MSK2 (2 to end residues) expressed in baculovirus infected Sf21 cells by filter binding assay
Sequence of Ribosomal protein S6 kinase alpha-4 (O75676 whole entry): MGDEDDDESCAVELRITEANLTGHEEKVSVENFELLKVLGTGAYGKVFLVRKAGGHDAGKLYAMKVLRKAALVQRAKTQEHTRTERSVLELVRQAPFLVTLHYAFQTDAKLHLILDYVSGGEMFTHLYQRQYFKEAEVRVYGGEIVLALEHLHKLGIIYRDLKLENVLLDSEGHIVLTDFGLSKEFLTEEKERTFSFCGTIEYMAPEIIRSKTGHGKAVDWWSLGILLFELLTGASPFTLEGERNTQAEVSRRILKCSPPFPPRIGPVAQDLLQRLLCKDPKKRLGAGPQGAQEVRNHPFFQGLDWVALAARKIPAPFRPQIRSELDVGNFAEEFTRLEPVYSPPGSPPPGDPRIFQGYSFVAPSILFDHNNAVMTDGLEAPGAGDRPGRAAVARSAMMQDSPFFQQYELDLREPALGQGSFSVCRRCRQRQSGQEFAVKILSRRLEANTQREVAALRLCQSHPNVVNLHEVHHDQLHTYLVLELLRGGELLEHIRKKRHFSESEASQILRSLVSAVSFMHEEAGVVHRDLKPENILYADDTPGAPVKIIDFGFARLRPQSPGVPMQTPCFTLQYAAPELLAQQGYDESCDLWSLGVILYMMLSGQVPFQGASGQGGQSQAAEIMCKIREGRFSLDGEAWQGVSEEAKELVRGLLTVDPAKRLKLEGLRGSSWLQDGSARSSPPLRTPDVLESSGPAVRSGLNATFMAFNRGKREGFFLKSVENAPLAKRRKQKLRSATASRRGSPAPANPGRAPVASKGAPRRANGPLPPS

[20] = target: Insulin receptor (Mus musculus) (UniProt P15208); details: CD-1, dose >= 30.0 mg/kg, route po, time 4.25 hrs
[21] = target: 3-phosphoinositide-dependent protein kinase 1 (PDPK1) (Homo sapiens) (UniProt O15530); assay: Inhibition of N-terminal His6-tagged recombinant human PDK1 (52 to end residues) expressed in baculovirus infected Sf21 cells at 0.3 uM by filter binding assay relative to control

Structure (SMILES): CCc1cc(Nc2nccc(-c3c(-c4ccc(OC)c(C(=O)Nc5c(F)cccc5F)c4)nc4ccccn34)n2)c(OC)cc1N1CCC(N2CCN(S(C)(=O)=O)CC2)CC1
- pIC50 [1]: 7.46
- pIC50 (KARPAS-299): < 4.52
- pIC50 (A549): < 4.70
- pIC50 (HN5): < 4.70
- pIC50 [2]: 7.22
- Activity (COLO 205): Active
- inhibition in vivo at 30 mg/kg [3]: 99%
- inhibition (INH) [4]: 100%
- pIC50 [5]: < 5.00
- pIC50 [6]: 4.89
- pIC50 [7]: < 5.00
- pIC50 [8]: < 5.00
- pIC50 [9]: 5.20
- pIC50 [10]: < 5.00
- inhibition [11]: -8%
- inhibition [12]: 4%
- inhibition [13]: 37%
- inhibition [14]: 1%
- inhibition [15]: 25%
- pIC50 [16]: 6.45
- pIC50 [17]: 6.83
- pIC50 [18]: 6.80
- pIC50 [19]: 5.44
- inhibition [20]: Dose-Dependent Effect
- inhibition [21]: 1%
